Experiments:
[1] = biological target: Fibroblast growth factor receptor 1 (Homo sapiens) (UniProt P11362); experiment: Inhibition of recombinant human N-terminal His6-tagged FGFR1 (400 to 820 residues) expressed in baculovirus infected Sf21 cells assessed as remaining activity at 1 uM using Poly(Glu,Tyr) as substrate incubated for 30 mins in presence of [gamma-33P]ATP by filter binding method relative to control
Procedure, shortened: (§1)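 Panel assays were run for 30 min at 21 °C, within the linear range for time and enzyme. […] Results are percent activity remaining relative to compound-free control, averaged from triplicate ± S.D.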

[2] = biological target: Homeodomain-interacting protein kinase 2 (Homo sapiens) (UniProt Q9H2X6); experiment: Inhibition of recombinant human N-terminal GST-tagged HIPK2 (165 to 564 residues) expressed in Escherichia coli assessed as remaining activity at 1 uM using MBP as substrate incubated for 30 mins in presence of [gamma-33P]ATP by filter binding method relative to control
Procedure, shortened: (§2)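 Radiometric kinase panel run robotically at room temperature (21 °C) for 30 min, linear in time and enzyme. […] Activity is expressed as percent of control without compound, from triplicate determinations ± S.D.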

[3] = biological target: Calcium/calmodulin-dependent protein kinase kinase 2 (Homo sapiens) (UniProt Q96RR4); experiment: Inhibition of recombinant human N-terminal GST-tagged CAMKKbeta (1 to 541 residues) expressed in Escherichia coli assessed as remaining activity at 10 uM using DGEFLRTSCGSPNYAARRR as substrate incubated for 30 mins in presence of [gamma-33P]ATP by filter binding method relative to control
Procedure, shortened: (§3)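 Robotic radiometric panel assay, 30 min at room temperature (21 °C), with 10 mM magnesium acetate. […] Compound at 1 or 10 µM. Residual activity expressed relative to compound-free control; triplicate average ± S.D.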

[4] = biological target: Phosphatidylinositol 4-phosphate 3-kinase C2 domain-containing subunit beta (Homo sapiens) (UniProt O00750); experiment: Inhibition of PI3KC2beta (unknown origin) assessed as remaining activity at 1 uM using phosphatidylinositol as substrate incubated for 30 mins in presence of ATP relative to control
Procedure, shortened: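 PI3KC2β assayed with 20 μM phosphatidylinositol, 0.2 mM ATP, 2 mM MgCl2, in Tris/HCl pH 7.5 with CHAPS, 30 min at room temperature. Stopped with EDTA, product detected by time-resolved FRET competition with PtdIns3P–biotin and SGK PX domain. Activity as % of no-compound control, triplicate.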

[5] = biological target: Mitogen-activated protein kinase 11 (Homo sapiens) (UniProt Q15759); experiment: Inhibition of recombinant human N-terminal GST-tagged P38beta (1 to 364 residues) expressed in Escherichia coli assessed as remaining activity at 10 uM using MBP as substrate incubated for 30 mins in presence of [gamma-33P]ATP by filter binding method relative to control; procedure, shortened: as §1
[6] = biological target: 3-phosphoinositide-dependent protein kinase 1 (Homo sapiens) (UniProt O15530); experiment: Inhibition of recombinant human His6-tagged PDK1 (52 to 556 residues) expressed in baculovirus infected Sf21 cells assessed as remaining activity at 10 uM using PDKtide as substrate incubated for 30 mins in presence of [gamma-33P]ATP by filter binding method relative to control; procedure, shortened: as §3
[7] = biological target: Mitogen-activated protein kinase 8 (Homo sapiens) (UniProt P45983); experiment: Inhibition of recombinant human His6-tagged JNK1alpha1 (1 to 384 residues) expressed in baculovirus infected Sf21 cells assessed as remaining activity at 1 uM using ATF2 as substrate incubated for 30 mins in presence of [gamma-33P]ATP by filter binding method relative to control; procedure, shortened: as §3
[8] = biological target: Serine/threonine-protein kinase N2 (Homo sapiens) (UniProt Q16513); experiment: Inhibition of recombinant N-terminal His6/FLAG-tagged human PRK2 (501 to 984 residues) expressed in baculovirus infected Sf21 cells assessed as remaining activity at 10 uM using S6 peptide as substrate incubated for 30 mins in presence of [gamma-33P]ATP by filter binding method relative to control
Procedure, shortened: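 Kinase panel run robotically at 21 °C for 30 min, linear in time and enzyme. […] Compound tested at 1 or 10 µM. Activity given as percentage of incubations without compound, mean of triplicates ± S.D.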

[9] = system: Serine/threonine-protein kinase Sgk1 (Homo sapiens), O00141 [S422D]; experiment: Inhibition of recombinant human His6-tagged SGK1 S422D mutant (60 to 431 residues) expressed in baculovirus infected Sf21 cells assessed as remaining activity at 1 uM using GRPRTSSFAEGKK as substrate incubated for 30 mins in presence of [gamma-33P]ATP by filter binding method relative to control
Procedure, shortened: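 Incubations ran robotically for 30 min at room temperature (21 °C) under linear conditions. Results are percent activity remaining versus controls without compound, as the mean of triplicates ± S.D.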

[10] = biological target: Vascular endothelial growth factor receptor 1 (Homo sapiens) (UniProt P17948); experiment: Inhibition of recombinant human N-terminal GST-tagged VEGFR1 (784 to 1338 residues) expressed in baculovirus infected Sf21 cells assessed as remaining activity at 1 uM using KKKSPGEYVNIEFG as substrate incubated for 30 mins in presence of [gamma-33P]ATP by filter binding assay relative to control; procedure, shortened: as §1
MEF = experiment: Growth inhibition of mLST8 knockout MEF cells assessed reduction in cell viability at 3 uM incubated for 1 to 3 days by crystal violet staining based assay; type: toxicity; conditions: mouse, time 1-3 day
Procedure, shortened: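 MEFs seeded at 20000 cells per 1.91 cm2 well, grown overnight in 10% foetal bovine serum, then cultured 1, 2 or 3 days with 3 μM inhibitor, 100 nM rapamycin or DMSO. Medium changed every 24 h with freshly dissolved inhibitors. Cells fixed in 4% paraformaldehyde, stained with 0.1% Crystal Violet, dye extracted in 10% acetic acid, A590 read. Quadruplicate wells, expressed as % of DMSO control.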

[11] = biological target: Serine/threonine-protein kinase PAK 4 (Homo sapiens) (UniProt O96013); experiment: Inhibition of recombinant human N-terminal GST-tagged PAK4 (2 to 519 residues) expressed in Escherichia coli assessed as remaining activity at 1 uM using RRRLSFAEPG as substrate incubated for 30 mins in presence of [gamma-33P]ATP by filter binding method relative to control; procedure, shortened: as §2
mTORC2 (Homo sapiens) = mTORC2 (Homo sapiens) (UniProt P42345+Q6R327+Q9BVC4+Q9BPZ7); conditions: HEK293, dose 30-1000 nM, time 30.0 min
mTORC1 (Homo sapiens) = mTORC1 (Homo sapiens) (UniProt P42345+Q8N122+Q9BVC4); conditions: HEK293, dose 100-300 nM, time 30.0 min
[12] = biological target: Sphingosine kinase 2 (Homo sapiens) (UniProt Q9NRA0); experiment: Inhibition of SPHK2 (unknown origin) assessed as remaining activity at 1 uM using sphingosine as substrate incubated for 30 mins in presence of ATP relative to control
Procedure, shortened: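 SPHK2 reaction: 10 μM sphingosine, 1 μM ATP, 50 mM Tris/HCl pH 7.5, 200 mM KCl, 5 mM MgCl2, 1 mM EGTA, 1 mM DTT, 30 min at room temperature. Kinase-Glo Plus luminescence read-out. Percentage of control activity, triplicate.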

Sequence of Phosphatidylinositol 4-phosphate 3-kinase C2 domain-containing subunit beta (Homo sapiens) (O00750 whole entry, the tested form may be a part): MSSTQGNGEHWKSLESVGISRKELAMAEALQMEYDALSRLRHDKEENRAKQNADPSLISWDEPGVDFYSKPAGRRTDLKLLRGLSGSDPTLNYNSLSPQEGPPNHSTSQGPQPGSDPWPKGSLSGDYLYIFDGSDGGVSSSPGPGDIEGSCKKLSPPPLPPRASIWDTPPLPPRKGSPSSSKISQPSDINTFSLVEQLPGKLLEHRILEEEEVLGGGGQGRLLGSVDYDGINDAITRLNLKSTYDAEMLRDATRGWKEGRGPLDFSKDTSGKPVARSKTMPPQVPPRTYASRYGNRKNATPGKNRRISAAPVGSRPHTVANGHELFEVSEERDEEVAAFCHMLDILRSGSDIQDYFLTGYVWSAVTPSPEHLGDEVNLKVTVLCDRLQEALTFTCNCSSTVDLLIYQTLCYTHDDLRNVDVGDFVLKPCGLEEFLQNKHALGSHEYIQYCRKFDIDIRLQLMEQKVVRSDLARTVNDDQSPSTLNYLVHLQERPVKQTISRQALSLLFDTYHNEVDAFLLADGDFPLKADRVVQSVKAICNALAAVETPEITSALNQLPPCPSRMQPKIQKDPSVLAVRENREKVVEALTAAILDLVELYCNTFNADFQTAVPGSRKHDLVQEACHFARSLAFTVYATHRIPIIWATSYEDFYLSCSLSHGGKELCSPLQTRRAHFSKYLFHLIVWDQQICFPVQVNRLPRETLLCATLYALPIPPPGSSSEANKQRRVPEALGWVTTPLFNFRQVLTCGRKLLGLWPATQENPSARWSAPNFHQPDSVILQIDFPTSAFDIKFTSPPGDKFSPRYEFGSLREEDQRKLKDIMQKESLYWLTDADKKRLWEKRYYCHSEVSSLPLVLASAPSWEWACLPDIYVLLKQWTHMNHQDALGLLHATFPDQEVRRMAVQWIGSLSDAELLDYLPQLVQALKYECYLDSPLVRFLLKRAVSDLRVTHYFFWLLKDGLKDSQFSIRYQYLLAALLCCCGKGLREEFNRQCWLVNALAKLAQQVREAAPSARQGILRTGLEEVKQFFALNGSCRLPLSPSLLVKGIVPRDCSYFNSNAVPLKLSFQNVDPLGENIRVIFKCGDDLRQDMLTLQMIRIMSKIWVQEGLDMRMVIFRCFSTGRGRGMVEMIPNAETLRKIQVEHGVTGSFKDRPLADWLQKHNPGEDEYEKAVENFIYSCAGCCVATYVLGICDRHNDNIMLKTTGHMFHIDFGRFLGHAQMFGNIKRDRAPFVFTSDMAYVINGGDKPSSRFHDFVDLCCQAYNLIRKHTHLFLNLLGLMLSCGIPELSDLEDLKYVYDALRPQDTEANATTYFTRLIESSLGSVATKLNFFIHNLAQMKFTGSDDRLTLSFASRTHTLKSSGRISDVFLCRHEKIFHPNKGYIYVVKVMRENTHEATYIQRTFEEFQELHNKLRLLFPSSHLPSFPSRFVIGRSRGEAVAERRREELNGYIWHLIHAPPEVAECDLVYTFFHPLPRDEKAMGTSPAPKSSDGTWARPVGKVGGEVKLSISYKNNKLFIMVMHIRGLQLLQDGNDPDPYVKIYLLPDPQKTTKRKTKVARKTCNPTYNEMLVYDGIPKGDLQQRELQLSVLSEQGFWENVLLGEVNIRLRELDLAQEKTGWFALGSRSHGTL
Sequence of Calcium/calmodulin-dependent protein kinase kinase 2 (Homo sapiens) (Q96RR4 2-588 limits assumed): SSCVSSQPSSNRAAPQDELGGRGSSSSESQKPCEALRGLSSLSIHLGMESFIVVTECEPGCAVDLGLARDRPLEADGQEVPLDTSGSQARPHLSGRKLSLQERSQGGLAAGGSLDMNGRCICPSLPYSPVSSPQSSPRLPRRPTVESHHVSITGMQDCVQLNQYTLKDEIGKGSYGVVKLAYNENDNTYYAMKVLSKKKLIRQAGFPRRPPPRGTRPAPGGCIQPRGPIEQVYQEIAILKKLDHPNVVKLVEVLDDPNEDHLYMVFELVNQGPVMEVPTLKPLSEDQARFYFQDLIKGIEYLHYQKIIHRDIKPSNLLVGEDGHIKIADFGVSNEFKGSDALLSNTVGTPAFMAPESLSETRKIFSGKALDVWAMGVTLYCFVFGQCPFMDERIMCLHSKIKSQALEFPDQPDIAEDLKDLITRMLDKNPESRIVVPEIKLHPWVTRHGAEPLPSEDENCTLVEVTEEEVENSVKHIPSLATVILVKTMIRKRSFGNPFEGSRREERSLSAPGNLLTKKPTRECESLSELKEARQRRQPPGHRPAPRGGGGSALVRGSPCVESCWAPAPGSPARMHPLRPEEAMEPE
Sequence of Mitogen-activated protein kinase 8 (Homo sapiens) (P45983 whole entry, the tested form may be a part): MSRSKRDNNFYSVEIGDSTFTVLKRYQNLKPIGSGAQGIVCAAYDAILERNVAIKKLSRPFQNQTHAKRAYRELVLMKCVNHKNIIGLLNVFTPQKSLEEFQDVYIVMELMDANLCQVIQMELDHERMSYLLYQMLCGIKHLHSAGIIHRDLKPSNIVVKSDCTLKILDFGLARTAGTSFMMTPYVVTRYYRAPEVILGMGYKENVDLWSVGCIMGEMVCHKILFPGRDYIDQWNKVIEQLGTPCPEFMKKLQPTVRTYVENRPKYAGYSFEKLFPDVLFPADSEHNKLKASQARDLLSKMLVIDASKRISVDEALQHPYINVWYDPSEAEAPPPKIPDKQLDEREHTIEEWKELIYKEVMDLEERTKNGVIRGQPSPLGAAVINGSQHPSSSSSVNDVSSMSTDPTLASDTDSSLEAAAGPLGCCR
Sequence of Serine/threonine-protein kinase Sgk1 (Homo sapiens), O00141 [S422D] (O00141 whole entry S422D, the tested form may be a part): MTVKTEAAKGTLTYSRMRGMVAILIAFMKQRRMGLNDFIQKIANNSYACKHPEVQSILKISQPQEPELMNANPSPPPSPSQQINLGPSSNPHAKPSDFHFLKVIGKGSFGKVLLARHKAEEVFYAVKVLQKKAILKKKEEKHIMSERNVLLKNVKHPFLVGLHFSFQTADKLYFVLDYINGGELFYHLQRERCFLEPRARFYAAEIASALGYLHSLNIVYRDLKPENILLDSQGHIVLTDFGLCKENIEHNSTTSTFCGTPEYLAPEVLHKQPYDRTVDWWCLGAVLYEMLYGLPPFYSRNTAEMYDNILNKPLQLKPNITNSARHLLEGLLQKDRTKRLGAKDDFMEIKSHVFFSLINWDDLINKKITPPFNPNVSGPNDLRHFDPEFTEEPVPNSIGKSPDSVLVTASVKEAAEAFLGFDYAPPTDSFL
Sequence of Fibroblast growth factor receptor 1 (Homo sapiens) (P11362 22-822 limits assumed): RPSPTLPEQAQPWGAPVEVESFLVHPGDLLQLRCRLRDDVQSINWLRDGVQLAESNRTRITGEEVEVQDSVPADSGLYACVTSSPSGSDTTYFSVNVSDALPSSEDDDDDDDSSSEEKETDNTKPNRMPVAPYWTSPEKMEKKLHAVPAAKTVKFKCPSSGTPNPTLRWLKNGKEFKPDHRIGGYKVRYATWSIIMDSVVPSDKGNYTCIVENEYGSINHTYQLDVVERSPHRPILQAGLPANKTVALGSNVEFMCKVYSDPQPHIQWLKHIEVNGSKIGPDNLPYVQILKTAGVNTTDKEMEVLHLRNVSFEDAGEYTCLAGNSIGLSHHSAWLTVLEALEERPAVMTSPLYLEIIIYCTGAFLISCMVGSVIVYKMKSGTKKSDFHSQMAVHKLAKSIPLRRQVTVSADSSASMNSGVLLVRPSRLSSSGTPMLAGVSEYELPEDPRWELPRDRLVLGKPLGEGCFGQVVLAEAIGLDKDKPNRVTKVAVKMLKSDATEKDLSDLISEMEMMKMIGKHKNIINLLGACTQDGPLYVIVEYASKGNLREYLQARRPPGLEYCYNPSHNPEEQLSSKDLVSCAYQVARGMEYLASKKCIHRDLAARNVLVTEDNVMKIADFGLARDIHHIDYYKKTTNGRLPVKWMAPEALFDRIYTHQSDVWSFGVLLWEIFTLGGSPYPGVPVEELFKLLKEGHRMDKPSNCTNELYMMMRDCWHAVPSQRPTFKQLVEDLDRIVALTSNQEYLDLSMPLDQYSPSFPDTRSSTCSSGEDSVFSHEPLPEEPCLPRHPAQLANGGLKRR
Sequence of 3-phosphoinositide-dependent protein kinase 1 (Homo sapiens) (O15530 whole entry, the tested form may be a part): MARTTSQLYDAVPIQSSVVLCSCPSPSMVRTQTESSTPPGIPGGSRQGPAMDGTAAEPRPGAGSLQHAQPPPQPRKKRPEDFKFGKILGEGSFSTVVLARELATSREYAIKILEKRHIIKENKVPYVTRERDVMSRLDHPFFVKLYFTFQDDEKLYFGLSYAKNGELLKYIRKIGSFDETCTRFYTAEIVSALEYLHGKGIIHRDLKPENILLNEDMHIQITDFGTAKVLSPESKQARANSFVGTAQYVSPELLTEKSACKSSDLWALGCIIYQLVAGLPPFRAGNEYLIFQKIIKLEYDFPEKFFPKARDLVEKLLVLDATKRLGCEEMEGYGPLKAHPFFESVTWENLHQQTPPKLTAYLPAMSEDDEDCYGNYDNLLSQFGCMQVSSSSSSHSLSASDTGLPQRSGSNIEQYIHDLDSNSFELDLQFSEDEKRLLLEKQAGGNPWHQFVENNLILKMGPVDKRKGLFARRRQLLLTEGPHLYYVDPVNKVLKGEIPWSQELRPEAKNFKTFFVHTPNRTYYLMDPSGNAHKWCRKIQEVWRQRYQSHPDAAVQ
Sequence of Mitogen-activated protein kinase 11 (Homo sapiens) (Q15759 whole entry, the tested form may be a part): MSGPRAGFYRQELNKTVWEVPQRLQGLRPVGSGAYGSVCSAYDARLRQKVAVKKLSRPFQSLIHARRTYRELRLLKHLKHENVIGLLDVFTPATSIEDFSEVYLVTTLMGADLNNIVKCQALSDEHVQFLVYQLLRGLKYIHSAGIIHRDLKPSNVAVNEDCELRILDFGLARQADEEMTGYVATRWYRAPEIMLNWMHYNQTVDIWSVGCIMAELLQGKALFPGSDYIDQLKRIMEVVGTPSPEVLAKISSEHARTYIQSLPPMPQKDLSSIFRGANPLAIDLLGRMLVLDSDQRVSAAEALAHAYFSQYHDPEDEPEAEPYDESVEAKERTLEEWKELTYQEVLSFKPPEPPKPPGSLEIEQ

COc1ccc(-c2ccc3c(N4CCOCC4)nc(N4C[C@@H](C)O[C@@H](C)C4)nc3n2)cc1CO [Ku-0063794]
Activity [1]: 102%
Activity [2]: 89%
Activity [3]: 94%
Activity [4]: 126%
Activity [5]: 83%
Activity [6]: 91%
Activity [7]: 80%
Activity [8]: 105%
Activity [9]: 76%
Activity [10]: 92%
growth inhibition (GI) (MEF): Toxic
Activity [11]: 110%
inhibition (mTORC2 (Homo sapiens)): Dose-Dependent Effect
inhibition (mTORC1 (Homo sapiens)): 100%
Activity [12]: 119%
